Read-outs that look alike come from different tables or passages of the source.
What was measured:
Format in all cases: cell-based
U937 = experiment: MTT antiproliferative assay, leukemia U937 cells; conditions: Homo sapiens, U-937, 72 h, read-out: IC50 values, U937
In short: (§1)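 ATCC-sourced cancer cells were seeded in RPMI 1640 at 20 000 cells/mL and left 24 h to adhere. Serial dilutions of test compound ([…], in DMSO) were added, then incubated 72 h. MTT (5 mg/mL in PBS) was added for 4 h. Medium was removed, formazan dissolved in DMSO and read at 570 nm. IC50 came from linear regression of the dose–response curve; three runs, mean ± SD.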

HeLa = experiment: MTT antiproliferative assay, cervical HeLa cells; conditions: Homo sapiens, 72 h, read-out: IC50 values, HeLa
In short: as §1

SKMEL-28 = experiment: MTT antiproliferative assay, melanoma SKMEL-28 cells; conditions: read-out: IC50 values, SKMEL-28
In short: as §1

RKOP 27 = experiment: MTT antiproliferative assay, colon RKOP 27 cells; conditions: RKOp27, 72 h, read-out: IC50 values, RKOP 27
In short: as §1

NCIH 460 = experiment: MTT antiproliferative assay, large-cell lung NCIH 460 cells; conditions: Homo sapiens, NCI-H460, 72 h, read-out: IC50 values, N CIH 460
In short: as §1

N#Cc1c(-c2ccc(Cl)cc2)cc(-c2cccc3ccccc23)[nH]c1=O [4a, 4-(4-Chlorophenyl)-6-(naphthalen-1-yl)-2-oxo-1,2-dihydropyridine-3-carbonitrile]
IC50 (U937): 0.766 ± 0.019 µM | IC50 (HeLa): 0.25 ± 0.019 µM | IC50 (SKMEL-28; Homo sapiens, SK-MEL-28, 72 h): 0.59 ± 0.015 µM | IC50 (RKOP 27): 0.03 ± 0.0015 µM | IC50 (NCIH 460): 0.066 ± 0.009 µM

N#Cc1c(-c2cccs2)cc(-c2cccc3ccccc23)nc1NNC(=O)Cc1ccccc1 [14b, N′-(3-Cyano-6-(naphthalen-1-yl)-4-(thiophen-2-yl)pyridin-2-yl)-2-phenylacetohydrazide]
IC50 (U937): 0.976 ± 0.125 µM | IC50 (HeLa): 1.39 ± 0.11 µM | IC50 (SKMEL-28; Homo sapiens, SK-MEL-28, 72 h): 1.36 ± 0.098 µM | IC50 (RKOP 27): 0.869 ± 0.087 µM | IC50 (NCIH 460): 0.789 ± 0.069 µM

aldelseukin [reference compound]
IC50 (SKMEL-28; MTT, 72 h, mean ± SD, three runs): 3.45 ± 0.064 µM

Nc1ccn([C@@H]2O[C@H](CO)[C@@H](O)C2(F)F)c(=O)n1 [gemcitabine, reference compound]
IC50 (NCIH 460): 2.13 ± 0.05 µM

N#Cc1c(-c2ccc(Cl)cc2)cc(-c2cccc3ccccc23)n(C(=S)Nc2ccccc2)c1=O [5a, 4-(4-Chlorophenyl)-3-cyano-6-(naphthalen-1-yl)-2-oxo-N-phenylpyridine-1(2H)-carbothioamide]
IC50 (U937): 1.53 ± 0.255 µM | IC50 (HeLa): 0.973 ± 0.185 µM | IC50 (SKMEL-28; Homo sapiens, SK-MEL-28, 72 h): 1.16 ± 0.318 µM | IC50 (RKOP 27): 0.635 ± 0.0458 µM | IC50 (NCIH 460): 0.518 ± 0.0566 µM

N#Cc1c(-c2cccs2)cc(-c2cccc3ccccc23)n(C(=S)Nc2ccccc2)c1=O [5b, 3-Cyano-6-(naphthalen-1-yl)-2-oxo-N-phenyl-4-(thiophen-2-yl)pyridine-1(2H)-carbothioamide]
IC50 (U937): 0.98 ± 0.055 µM | IC50 (HeLa): 0.277 ± 0.055 µM | IC50 (SKMEL-28; Homo sapiens, SK-MEL-28, 72 h): 0.755 ± 0.018 µM | IC50 (RKOP 27): 0.056 ± 0.0032 µM | IC50 (NCIH 460): 0.032 ± 0.0055 µM

Cc1cc(=O)[nH]n1-c1nc(-c2cccc3ccccc23)cc(-c2cccs2)c1C#N [13b, 2-(5-Methyl-3-oxo-2,3-dihydro-1H-pyrazol-1-yl)-6-(naphthalen-1-yl)-4-(thiophen-2-yl)nicotinonitrile]
IC50 (U937): 1.76 ± 0.068 µM | IC50 (HeLa): 1.36 ± 0.139 µM | IC50 (SKMEL-28; Homo sapiens, SK-MEL-28, 72 h): 1.36 ± 0.182 µM | IC50 (RKOP 27): 0.698 ± 0.079 µM | IC50 (NCIH 460): 0.869 ± 0.076 µM

Cc1nnc2c(C#N)c(-c3cccs3)cc(-c3cccc4ccccc34)n12 [12b, 3-Methyl-5-(naphthalen-1-yl)-7-(thiophen-2-yl)-[1,2,4]triazolo[4,3-a]pyridine-8-carbonitrile]
IC50 (U937): 1.47 ± 0.151 µM | IC50 (HeLa): 1.44 ± 0.108 µM | IC50 (SKMEL-28; Homo sapiens, SK-MEL-28, 72 h): 1.37 ± 0.389 µM | IC50 (RKOP 27): 0.869 ± 0.087 µM | IC50 (NCIH 460): 0.648 ± 0.076 µM

N#Cc1c(-c2cccs2)cc(-c2cccc3ccccc23)nc1NN [11b, 2-Hydrazinyl-6-(naphthalen-1-yl)-4-(thiophen-2-yl)nicotinonitrile]
IC50 (U937): 1.59 ± 0.215 µM | IC50 (HeLa): 1.27 ± 0.227 µM | IC50 (SKMEL-28; Homo sapiens, SK-MEL-28, 72 h): 1.3 ± 0.106 µM | IC50 (RKOP 27): 0.846 ± 0.096 µM | IC50 (NCIH 460): 0.478 ± 0.096 µM

Cc1cc(=O)[nH]n1-c1nc(-c2cccc3ccccc23)cc(-c2ccc(Cl)cc2)c1C#N [13a, 4-(4-Chlorophenyl)-2-(5-methyl-3-oxo-2,3-dihydro-1H-pyrazol-1-yl)-6-(naphthalen-1-yl)nicotinonitrile]
IC50 (U937): 1.69 ± 0.089 µM | IC50 (HeLa): 1.27 ± 0.103 µM | IC50 (SKMEL-28; Homo sapiens, SK-MEL-28, 72 h): 1.5 ± 0.218 µM | IC50 (RKOP 27): 0.879 ± 0.068 µM | IC50 (NCIH 460): 0.765 ± 0.089 µM

N#Cc1c(-c2cccs2)cc(-c2cccc3ccccc23)nc1Cl [6b, 2-Chloro-6-(naphthalen-1-yl)-4-(thiophen-2-yl)nicotinonitrile]
IC50 (U937): 2.55 ± 0.374 µM | IC50 (HeLa): 0.795 ± 0.096 µM | IC50 (SKMEL-28; Homo sapiens, SK-MEL-28, 72 h): 1.37 ± 0.215 µM | IC50 (RKOP 27): 0.695 ± 0.056 µM | IC50 (NCIH 460): 0.728 ± 0.088 µM

CCCCCOC(=O)Nc1nc(=O)n([C@@H]2O[C@H](C)[C@@H](O)[C@H]2O)cc1F [capecitabine, reference compound]
IC50 (RKOP 27): 4.33 ± 0.064 µM

N#Cc1c(-c2ccc(Cl)cc2)cc(-c2cccc3ccccc23)nc1Cl [6a, 2-Chloro-4-(4-chlorophenyl)-6-(naphthalen-1-yl)nicotinonitrile]
IC50 (U937): 1.34 ± 0.174 µM | IC50 (HeLa): 0.896 ± 0.115 µM | IC50 (SKMEL-28; Homo sapiens, SK-MEL-28, 72 h): 1.85 ± 0.321 µM | IC50 (RKOP 27): 0.512 ± 0.032 µM | IC50 (NCIH 460): 0.689 ± 0.098 µM

N#Cc1c(-c2ccc(Cl)cc2)cc(-c2cccc3ccccc23)[nH]c1=S [7a, 4-(4-Chlorophenyl)-6-(naphthalen-1-yl)-2-thioxo-1,2-dihydropyridine-3-carbonitrile]
IC50 (U937): 1.63 ± 0.298 µM | IC50 (HeLa): 1.02 ± 0.136 µM | IC50 (SKMEL-28; Homo sapiens, SK-MEL-28, 72 h): 1.24 ± 0.196 µM | IC50 (RKOP 27): 0.596 ± 0.096 µM | IC50 (NCIH 460): 0.764 ± 0.102 µM

CCCCCCCCN(c1nc(-c2cccc3ccccc23)cc(-c2cccs2)c1C#N)c1nc(-c2cccc3ccccc23)cc(-c2cccs2)c1C#N [8b, 2,2′-(Octylazanediyl)bis(6-(naphthalen-1-yl)-4-(thiophen-2-yl)nicotinonitrile)]
IC50 (U937): 1.37 ± 0.284 µM | IC50 (HeLa): 1.04 ± 0.326 µM | IC50 (SKMEL-28; Homo sapiens, SK-MEL-28, 72 h): 1.26 ± 0.168 µM | IC50 (RKOP 27): 0.486 ± 0.049 µM | IC50 (NCIH 460): 0.468 ± 0.069 µM

Cc1nnc2c(C#N)c(-c3ccc(Cl)cc3)cc(-c3cccc4ccccc34)n12 [12a, 7-(4-Chlorophenyl)-3-methyl-5-(naphthalen-1-yl)-[1,2,4]triazolo[4,3-a]pyridine-8-carbonitrile]
IC50 (U937): 0.581 ± 0.051 µM | IC50 (HeLa): 0.185 ± 0.051 µM | IC50 (SKMEL-28; Homo sapiens, SK-MEL-28, 72 h): 0.51 ± 0.041 µM | IC50 (RKOP 27): 0.048 ± 0.0041 µM | IC50 (NCIH 460): 0.033 ± 0.0051 µM

N#Cc1c(-c2cccs2)cc(-c2cccc3ccccc23)[nH]c1=S [7b, 6-(Naphthalen-1-yl)-4-(thiophen-2-yl)-2-thioxo-1,2-dihydropyridine-3-carbonitrile]
IC50 (U937): 1.57 ± 0.321 µM | IC50 (HeLa): 1.37 ± 0.213 µM | IC50 (SKMEL-28; Homo sapiens, SK-MEL-28, 72 h): 1.13 ± 0.137 µM | IC50 (RKOP 27): 0.697 ± 0.072 µM | IC50 (NCIH 460): 0.638 ± 0.138 µM

CCCCCCCCN(c1nc(-c2cccc3ccccc23)cc(-c2ccc(Cl)cc2)c1C#N)c1nc(-c2cccc3ccccc23)cc(-c2ccc(Cl)cc2)c1C#N [8a, 2,2′-(Octylazanediyl)bis(4-(4-chlorophenyl)-6-(naphthalen-1-yl)nicotinonitrile)]
IC50 (U937): 0.544 ± 0.074 µM | IC50 (HeLa): 0.229 ± 0.074 µM | IC50 (SKMEL-28; Homo sapiens, SK-MEL-28, 72 h): 0.774 ± 0.021 µM | IC50 (RKOP 27): 0.04 ± 0.0021 µM | IC50 (NCIH 460): 0.048 ± 0.0074 µM

N#Cc1c(-c2cccs2)cc(-c2cccc3ccccc23)nc1NCCN [10b, 2-((2-Aminoethyl)amino)-6-(naphthalen-1-yl)-4-(thiophen-2-yl)nicotinonitrile]
IC50 (U937): 0.642 ± 0.069 µM | IC50 (HeLa): 0.211 ± 0.069 µM | IC50 (SKMEL-28; Homo sapiens, SK-MEL-28, 72 h): 0.669 ± 0.026 µM | IC50 (RKOP 27): 0.046 ± 0.0026 µM | IC50 (NCIH 460): 0.046 ± 0.0069 µM

COc1cccc2c1C(=O)c1c(O)c3c(c(O)c1C2=O)C[C@@](O)(C(=O)CO)C[C@@H]3O[C@H]1C[C@H](N)[C@H](O)[C@H](C)O1 [doxorubicin, reference compound]
IC50 (U937): 4.45 ± 0.05 µM

N#Cc1c(-c2cccs2)cc(-c2cccc3ccccc23)[nH]c1=O [4b, 6-(Naphthalen-1-yl)-2-oxo-4-(thiophen-2-yl)-1,2-dihydropyridine-3-carbonitrile]
IC50 (U937): 0.836 ± 0.069 µM | IC50 (HeLa): 0.246 ± 0.069 µM | IC50 (SKMEL-28; Homo sapiens, SK-MEL-28, 72 h): 0.669 ± 0.0098 µM | IC50 (RKOP 27): 0.039 ± 0.0098 µM | IC50 (NCIH 460): 0.058 ± 0.0069 µM

N#Cc1c(-c2ccc(Cl)cc2)cc(-c2cccc3ccccc23)nc1NCCN [10a, 2-((2-Aminoethyl)amino)-4-(4-chlorophenyl)-6-(naphthalen-1-yl)nicotinonitrile]
IC50 (U937): 1.81 ± 0.369 µM | IC50 (HeLa): 1.16 ± 0.206 µM | IC50 (SKMEL-28; Homo sapiens, SK-MEL-28, 72 h): 1.79 ± 0.236 µM | IC50 (RKOP 27): 0.596 ± 0.059 µM | IC50 (NCIH 460): 0.896 ± 0.078 µM

N#Cc1c(-c2ccc(Cl)cc2)cc(-c2cccc3ccccc23)nc1NN [11a, 4-(4-Chlorophenyl)-2-hydrazinyl-6-(naphthalen-1-yl)nicotinonitrile]
IC50 (U937): 0.458 ± 0.072 µM | IC50 (HeLa): 0.255 ± 0.072 µM | IC50 (SKMEL-28; Homo sapiens, SK-MEL-28, 72 h): 0.572 ± 0.036 µM | IC50 (RKOP 27): 0.055 ± 0.0036 µM | IC50 (NCIH 460): 0.044 ± 0.0072 µM

Source: PMC7970580 (ACS Omega, 2021)
